High-throughput results: PubChem BioAssay, Broad Institute
Compounds with a hit are over-represented: about 1.7% of the library has one in this group of screens.
C2C12 statin: suppressors of simvastatin-induced myotoxicity in C2C12 myotubes | ATP luminescence, 48 h; scaled: DMSO 0, geranylgeraniol control 100 | rescue of ATP level, % at 7.49 µM | 330,000 tested, 0.78% active | AID 602340;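 active means mean ATP rescue above about 67%, or every replicate alone reaching that limit, limit read from the data, passing the limit was not always enough; inconclusive means no clear call, values can overlap the other calls; inactive means mean under the limit and some replicate under it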;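 further: myotubes were challenged with 10 µM simvastatin during compound exposure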
Vif inh: inhibitors of HIV Vif. HEK293T cells, Vif self-association by quenched fluorescence, imaging, 24 h. inhibition, % at 7.49 µM. 340,000 tested, 0.35% active. AID 602346; in the data active means inhibition above about 50%, passing the limit was not always enough; inconclusive means no clear call, values can overlap the other calls; inactive means below about 31%
SR-BI uptake up: SR-BI HDL lipid transfer activation; CHO ldlA[mSR-BI] cells, DiI-HDL uptake fluorescence, 3 h; 100 = double the neutral-control signal; activation, % at 12.5 µM; AID 504775; 320,000 tested, 0.096% active;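 active means mean replicate activation of at least 60% and every replicate at or above 60%; inconclusive means mean or all-replicate condition met, but not both; inactive means mean below 60% and not all replicates reaching 60%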
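Material: SR-BI-overexpressing, LDLR-lacking CHO cells; schedule: compound exposure 3 h, 37 °C; reagent: DiI-labelled HDL at 10 µg/mL final; technique: bottom-read fluorescence, 550/595 nm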
SR-BI HDL uptake: mouse SR-BI HDL lipid transfer inhibition | Q61009 | AID 488896 | 320,000 tested, 0.96% active | inhibition, % at 12.5 µM | ldlA[mSR-BI] CHO cells, DiI-HDL uptake fluorescence, 3 h;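 active means mean replicate inhibition of at least 70% and a set share of replicates each scoring 70 or more; inconclusive means meets just one of the two criteria; inactive means fails both criteria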
Target sequence (Q61009 whole entry, looked up): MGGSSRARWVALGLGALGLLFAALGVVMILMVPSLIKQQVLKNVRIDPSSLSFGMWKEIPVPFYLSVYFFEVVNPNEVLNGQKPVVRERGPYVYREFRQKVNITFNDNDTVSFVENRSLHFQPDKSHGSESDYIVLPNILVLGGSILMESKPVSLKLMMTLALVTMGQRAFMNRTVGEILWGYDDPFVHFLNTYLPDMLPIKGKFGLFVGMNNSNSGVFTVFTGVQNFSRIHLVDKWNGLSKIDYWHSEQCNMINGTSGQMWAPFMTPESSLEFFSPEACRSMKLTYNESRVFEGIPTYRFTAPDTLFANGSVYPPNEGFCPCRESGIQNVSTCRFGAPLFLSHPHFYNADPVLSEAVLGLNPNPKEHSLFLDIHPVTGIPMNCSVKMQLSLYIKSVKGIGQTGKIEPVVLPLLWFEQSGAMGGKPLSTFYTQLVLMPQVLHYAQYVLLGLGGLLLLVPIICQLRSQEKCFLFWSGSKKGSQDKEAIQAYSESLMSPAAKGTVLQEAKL
DiI quencher: quenches DiI-HDL fluorescence, an SR-BI assay artifact; shares compounds with SR-BI HDL uptake; cell-free DiI-HDL fluorescence quenching, 30 min; AC50, µM (series often up to 35 µM); 470 tested, 20% active; AID 540326;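 active means quenching, a falling signal, with AC50 below a set limit tied to the top valid dose, actives reach about 32 µM in these data; inconclusive means no clear call, values can overlap the other calls; inactive means rising signal, and the rest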
Large screens that a line does not name were inactive (follow-up assays come after a bar, where shown).

O=C(C[C@@H]1CC[C@@H]2[C@H](COC[C@H](O)CN2S(=O)(=O)c2ccc(Oc3ccccc3)cc2)O1)NC1CCC1	none (no result: Vif inh, SR-BI uptake up, SR-BI HDL uptake)
C[C@@H]1CN([C@@H](C)CO)C(=O)c2cccc(NS(=O)(=O)c3ccccc3)c2O[C@H]1CN(C)S(=O)(=O)c1cccs1	none (no result: Vif inh, SR-BI uptake up, SR-BI HDL uptake)
Cc1nn(Cc2ccccc2)c(C)c1NC(=O)c1cc2nc(-c3ccco3)cc(C(F)(F)F)n2n1	SR-BI HDL uptake 83 | DiI quencher inactive
O=C(CSc1cn(CCNC(=O)c2cccs2)c2ccccc12)NCC1CCCO1 (configuration not stated)	none | DiI quencher inactive
CCN(CC)c1ccc(S(=O)(=O)Nc2cc(Cl)ccc2Cl)cc1NC(=S)NC(=O)C1CCCC1	none
CC(Oc1ccc(Cl)cc1)C(=O)Nc1ccccc1N1CCOCC1 (configuration not stated)	none
O=C(CSc1cn(CCNC(=O)c2cccs2)c2ccccc12)NC1CCCCC1	none
Fc1ccc(-c2cc(-c3cccs3)cc(-c3ccccc3)n2)cc1	SR-BI HDL uptake 83 | DiI quencher inactive
COc1ccc(N2CC(C(=O)NCCc3ccc(Cl)cc3)CC2=O)c(OC)c1 (configuration not stated)	SR-BI HDL uptake 79 | DiI quencher inactive
CCC(=O)NC[C@@H]1[C@H](c2ccccc2)[C@H](CO)N1C(=O)C1CC1	none (no result: Vif inh, SR-BI uptake up, SR-BI HDL uptake)
CCOC(=O)C1CCCN(S(=O)(=O)NC[C@H]2O[C@@H](n3cnc4c(N)ncnc43)[C@H](O)[C@@H]2O)C1 (some centres not stated)	SR-BI HDL uptake 81 (no result: Vif inh) | DiI quencher inactive
COc1ccc(-c2cc(-c3ccccc3O)[nH]n2)cc1OC	none
COc1cccc(-c2nnc(SC(C(=O)c3c[nH]c4ccccc34)c3ccccc3)n2C)c1 (configuration not stated)	SR-BI HDL uptake 75 (no result: C2C12 statin) | DiI quencher inactive
CC(Sc1nc2cc([N+](=O)[O-])ccc2n1-c1ccc(F)cc1)C(=O)NCc1ccc2c(c1)OCO2 (configuration not stated)	SR-BI HDL uptake 82 (no result: C2C12 statin) | DiI quencher inactive
COc1ccc(N(CC(=O)NC2CCCC2)C(=O)Cn2nnc(-c3ccc(C)cc3)n2)cc1	none (no result: C2C12 statin) | DiI quencher inactive
C[C@H](CO)N1C[C@H](C)[C@@H](CN(C)CC2CCCCC2)Oc2ccc(NC(=O)C3CCCCC3)cc2CC1=O	none (no result: Vif inh, SR-BI uptake up, SR-BI HDL uptake)
CCOC(=O)C1=C(C)N(CCCC(=O)O)C(=O)NC1c1ccc(Cl)cc1Cl (configuration not stated)	none
CC=Cc1ccc2n(c1=O)C[C@H]1[C@H](CO)[C@@H](C(=O)NCC)[C@@H]2N1Cc1ccccc1 (mixture of isomers)	none (no result: Vif inh, SR-BI uptake up, SR-BI HDL uptake)
CN(C)C(=O)C[C@H]1CC[C@@H]2[C@H](COC[C@@H](O)CN2CC2CC2)O1	none (no result: Vif inh, SR-BI uptake up, SR-BI HDL uptake)
CCc1ccc(OCC(=O)N/N=C/c2cc([N+](=O)[O-])ccc2N2CCCCCC2)cc1	none
COc1ccc(C2CC(c3ccc(Cl)cc3)=NN2c2ccc(S(N)(=O)=O)cc2)cc1 (configuration not stated)	none
CC(OC(=O)c1cccc(O)c1)C(=O)N(C)Cc1ccccc1 (configuration not stated)	none
CCOc1ccccc1COC(=O)c1cccc(-n2cnnn2)c1	SR-BI HDL uptake 72 | DiI quencher inactive
Cn1cc(/C=C/C(=O)c2ccccc2)c2ccccc21	none
C=CCOC(=O)c1[nH]c2c(c1C)C(=O)CC(c1cc(OC)c(OC)c(OC)c1)C2 (configuration not stated)	SR-BI HDL uptake 72 | DiI quencher inactive
Cc1c(NC(=O)CSc2ccc(Cl)cc2)c(=O)n(-c2ccccc2)n1C	none (no result: C2C12 statin)
CNc1nc(-c2ccc3c(c2)CCN3C(=O)c2ccc(F)cc2)cs1	none | DiI quencher inactive
COc1ccc(-c2nnn(CC(=O)N(C3CCCCC3)C(C)C(=O)NC3CCCC3)n2)cc1OC (configuration not stated)	SR-BI HDL uptake 86 | DiI quencher inactive
Cc1cc(C=O)c(C)n1-c1ccc(Oc2ccc([N+](=O)[O-])cn2)cc1	none (no result: C2C12 statin)
Cc1c(C(=O)OCCOC(C)C)[nH]c2c1C(=O)CC(c1ccco1)C2 (configuration not stated)	SR-BI HDL uptake 89 | DiI quencher inactive
O=C(Nc1ccccc1)C1=C(O)CC(c2ccco2)CC1=Nc1ccccc1 (configuration not stated)	none
